Measurements as given in paper PMC6568187 (Theranostics, 2019).

Assays:
U87-MG cells [1] = test: Organelle co-localization; type: cell-based; conditions: 20 µM, 37 °C, DMEM/F12 with 10% FBS pH 7.4
Outline: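 50,000 U87-MG cells were plated in chamber wells and adhered overnight. Then 20 μM test compound for 30 min, two PBS washes, organelle trackers (LysoTracker Green DND 26, MitoTracker Green FM, BODIPY FL C5-ceramide–BSA, ER Tracker Green), then NucBlue 10 min. Confocal imaging, 60x water objective. Lasers: 488 nm for organelle stains, 405 nm for nuclei, 633 nm for dye. Cells re-imaged after 24 h in FluoroBrite DMEM + 10% FBS; co-localization expressed as Pearson's R.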

[2] = in DMSO; λex 730 nm; used as standard; listed as ICG; cited from earlier work
Photophysical properties = type: physicochemical; conditions: 10 mM PBS buffer pH 7.4
Outline: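 Dyes in 10 mM PBS pH 7.4, 1 cm cuvettes. Excitation 730 nm; integrated emission 740–900 nm, with maximum absorbance kept below 0.1. Quantum yield came from the gradient of integrated fluorescence vs absorbance over several concentrations, referenced to ICG in DMSO (Φ 0.13). Relative absorbance and fluorescence were compared at 5 µM in the same buffer.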

[3] = Aggregation: concentration dependence of absorbance spectra; type: physicochemical; conditions: 1.25 - 20 µM in 10 mM pH 7.4 PBS buffer
[4] = Photostability under LED illumination; type: physicochemical; conditions: 780 nm LED
Outline: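 Solutions in 10 mM PBS pH 7.4, and in H2O with 1% DMSO, were left open to air and illuminated with a 780 nm LED. Dyes were used either equimolar (20 µM) or diluted to equal absorbance at 780 nm (1.7–2.7 µM). Absorbance at 780 nm was read every 10 min up to 60 min and plotted against time.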

[5] = Solubility measurement by UV absorbance; type: physicochemical
Outline: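 DMSO stocks (100 mM) were diluted to 0–1000 μM in 10 mM PBS pH 7.4 with 1% DMSO; H2O and DMEM ± 10% FBS were also tested. Samples were shaken in the dark 6 h at room temperature (25 °C), equilibrated overnight and centrifuged at 600 x g for 15 min. Supernatant absorbance was read at 780 nm against blank, in triplicate.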

U87-MG cells [6] = test: Cytotoxicity assay; type: cell-based; conditions: read-out: IC50 (cytotoxicity), 72 h in the dark, AlamarBlue
Outline: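 U87-MG cells grown in DMEM with 10% FBS at 37 °C, 5% CO2, passaged at 70% confluency. Seeded at 5000 cells/well and left overnight. DMSO stocks (0.02 M) were diluted in protein-free hybridoma medium (PFHM-II) to final 0.01–80 μM, then incubated 72 h. AlamarBlue added for 2 h; fluorescence read at Ex/Em 560/590 nm. Viability = background-corrected signal vs full-viability control ×100; n=5, mean ± SD.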

[7] = In vivo biodistribution and clearance; conditions: normal CD-1 mice, 25 nmol intravenous, imaging 0.5-4 h
most cell lines = conditions: read-out: IC50 (cytotoxicity); cited from earlier work

Compound | localization after time 0.5 h (U87-MG cells [1]) | localization after time 24 h (U87-MG cells [1]) | Φ (fluorescence quantum yield) of the standard [2] | brightness (εmax x Φ) (Photophysical properties) | εmax (Photophysical properties) [cm^-1M^-1] | λabs (Photophysical properties) [nm] | λem (Photophysical properties) [nm] | ∆λ (Stokes' shift) (Photophysical properties) [nm] | relative brightness (Photophysical properties; relative to A) | Φ (fluorescence quantum yield) (Photophysical properties; λex 730 nm, standard A in DMSO) | H-aggregation from absorbance spectra [3] | photostability ([4]; 1 h, A 2.7 µM, B 2 µM, 1 1.7 µM (same absorbance at 780 nm), 10 mM pH 7.4 PBS) | photodecomposition t1/2 ([4]; same absorbance at 780 nm, 10 mM pH 7.4 PBS buffer) [min] | solubility (soluble up to) ([5]; 10 mM pH 7.4 PBS buffer) [µM] | concentration at which it begins to aggregate ([5]; H2O) [µM] | solubility ([5]; in water, 25 °C) | IC50 (U87-MG cells [6]) [µM] | organ signal / excretion [7] | IC50 (most cell lines) [µM]
CC1(C)C(/C=C/C=C/C=C/C=C2\N(CCCCS(=O)(=O)O)c3ccc4ccccc4c3C2(C)C)=[N+](CCCCS(=O)(=O)[O-])c2ccc3ccccc3c21 [compound A, indocyanine green] | golgi and ER | golgi and lysosome | 0.13 |  |  |  |  |  |  |  |  |  |  |  |  |  |  |  | 
CC1(C)C(/C=C/C2=C(Cl)C(=C/C=C3\N(CCCCCC(=O)O)c4ccccc4C3(C)C)/CCC2)=[N+](CCCCCC(=O)O)c2ccccc21 [compound B] | mitochondria | mitochondria and lysosome |  | 3689 | 149940 | 775 | 799 | 24 | 1.90 | 0.025 | blue-shifted shoulder | least stable and decomposed | < 10 | ≥ 1000 | 100 | much less soluble | 19.1 ± 1.01 | high signal in the liver and low signal in duodenum even after 4 h post-injection | ~20
